Source: ChEMBL document CHEMBL3632548, “Oxidized Metabolites of 20-Hydroxyecdysone and Their Activity on Skeletal Muscle Cells: Preparation of a Pair of Desmotropes with Opposite Bioactivities” (J Nat Prod, 2015)
Activity calls are given as the source filed them. No cut-off for these calls is given here.

Key:
C2C12 = assay: Effect on glucose consumption in mouse C2C12 cells at 30 ug/ml after 24 hrs; assay type: functional, cell-based
Outline: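 C2C12 myoblasts are grown in high-glucose DMEM with 10% FBS at 37 °C, 5% CO2. At confluence they are switched to DMEM with 10% horse serum for 8 days to form myotubes. Myotubes are then given 10% FBS high-glucose DMEM with or without 30 μg/mL compound for 24 h. Glucose remaining in the medium is measured to calculate glucose consumption.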

[1] = Drug level in aqueous solution treated with (2S,3R,5R,9R,10R,13R,14S,17S)-2,3,14-trihydroxy-10,13-dimethyl-17-((2R,3R)-2,3,6-trihydroxy-6-methylheptan-2-yl)-2,3,4,5,9,11,12,13,14,15,16,17-dodecahydro-1H-cyclopenta[a]phenanthren-6(10H)-one at 120 mg incubated for 2 days measured at 0.5 to 48 hrs by HPLC-DAD analysis in presence of NaOH; assay type: physicochemical; conditions: in vivo
Outline: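 120 mg 20E stirred with 100 mg NaOH at room temperature (22−25 °C) and sampled over time. Samples were analysed by HPLC on a C18 column using an aqueous acetonitrile gradient with acetic acid at 1 mL/min. Peak AUC was read at each compound's λmax and calibrated against dilutions of isolated compounds. Amounts are relative to initial 20E; three independent experiments.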

[2] = Chemical stability of the compound at 80 degC; assay type: physicochemical
[3] = Drug level in aqueous solution treated with 20-hydroxyecdysone at 120 mg at pH 6 to 6.5 measured at 6 to 7 hrs hrs by HPLC-DAD analysis; assay type: physicochemical; conditions: in vivo
Outline: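 20E was reacted with NaOH at room temperature, and the mixture was set to pH 6−6.5 with acetic acid before evaporation under nitrogen. Products were quantified by C18 HPLC with an aqueous acetonitrile gradient, using AUC at λmax against calibration dilutions of isolated compounds. Amounts are expressed relative to initial 20E.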

[4] = Chemical stability of the compound in acidic media at pH 3 at room temperature; assay type: physicochemical; conditions: buffer
[5] = Chemical stability of the compound in basic media at pH 8 at room temperature; assay type: physicochemical; conditions: buffer
[6] = biological target: RAC-alpha serine/threonine-protein kinase (Mus musculus) (UniProt P31750); assay: Induction of Akt phosphorylation in mouse C2C12 cells at 30 ug/ml pretreated with compound for 24 hrs followed by fresh medium with compound addition measured after 2 hrs by Western blot analysis; assay type: cell-based
Outline: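 Differentiated C2C12 myotubes (8 days in horse serum medium) are exposed to 30 μg/mL compound in 10% FBS high-glucose DMEM for 24 h, without overnight serum starvation. Fresh medium with the same compound concentration is added for a further 2 h. Cells are lysed in SDS sample buffer, resolved on 10% SDS-PAGE, transferred to PVDF and probed for phospho- and total Akt.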

[7] = Drug level in aqueous solution treated with (2S,3R,5R,10S,13R,17S)-2,3,7-trihydroxy-10,13-dimethyl-17-((2R,3R)-2,3,6-trihydroxy-6-methylheptan-2-yl)-2,3,4,5,12,13,16,17-octahydro-1H-cyclopenta[a]phenanthren-6(10H)-one at 80 degC after 4 days; assay type: physicochemical; conditions: buffer, 96 h
[8] = Chemical stability of the compound in neutral media at room temperature; assay type: physicochemical
[9] = Drug level in aqueous solution treated with (2S,3R,10R,13R,14S,17S)-2,3,6,14-tetrahydroxy-10,13-dimethyl-17-((2R,3R)-2,3,6-trihydroxy-6-methylheptan-2-yl)-3,4,10,11,12,13,14,15,16,17-decahydro-1H-cyclopenta[a]phenanthren-7(2H)-one at pH 3; assay type: physicochemical; conditions: buffer
[10] = Drug level in aqueous solution treated with (2S,3R,10R,13R,14S,17S)-2,3,6,14-tetrahydroxy-10,13-dimethyl-17-((2R,3R)-2,3,6-trihydroxy-6-methylheptan-2-yl)-3,4,10,11,12,13,14,15,16,17-decahydro-1H-cyclopenta[a]phenanthren-7(2H)-one at pH 8; assay type: physicochemical; conditions: buffer
[11] = Drug level in aqueous solution treated with 20-hydroxyecdysone at 120 mg incubated for 2 days measured at 0.5 to 48 hrs by HPLC-DAD analysis in presence of NaOH; assay type: physicochemical; conditions: in vivo
Outline: (§1)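 20E (120 mg) is stirred at room temperature (22−25 °C) in 70% aqueous MeOH with 2% NaOH, and aliquots are taken over time. Analysis is by analytical HPLC on a C18 column with an aqueous acetonitrile gradient and 9.6% acetic acid, 1 mL/min. Compounds are quantified from peak AUC at each λmax against calibration dilutions and expressed relative to initial 20E. Three independent experiments; one-phase decay regression.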

[12] = Half life of the compound by HPLC analysis in presence of NaOH; assay type: physicochemical; outline: as §1

Chain of RAC-alpha serine/threonine-protein kinase (Mus musculus) (P31750 whole entry): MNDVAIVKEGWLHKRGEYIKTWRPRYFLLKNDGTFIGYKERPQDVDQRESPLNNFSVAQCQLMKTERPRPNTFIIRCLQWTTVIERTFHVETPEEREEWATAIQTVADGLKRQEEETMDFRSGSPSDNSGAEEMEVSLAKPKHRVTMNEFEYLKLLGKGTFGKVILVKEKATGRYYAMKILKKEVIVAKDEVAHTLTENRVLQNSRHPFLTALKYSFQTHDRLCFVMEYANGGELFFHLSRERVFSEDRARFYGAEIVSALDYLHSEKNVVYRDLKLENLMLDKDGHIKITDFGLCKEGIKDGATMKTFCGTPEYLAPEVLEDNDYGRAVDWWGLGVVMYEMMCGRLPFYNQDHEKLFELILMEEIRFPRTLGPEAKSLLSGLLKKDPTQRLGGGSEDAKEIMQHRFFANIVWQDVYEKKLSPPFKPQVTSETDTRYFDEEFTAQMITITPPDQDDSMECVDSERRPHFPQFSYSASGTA

## CC(C)(O)CC[C@@H](O)[C@](C)(O)[C@H]1CC[C@@]2(O)C3=CC(=O)[C@@H]4C[C@@H](O)[C@@H](O)C[C@]4(C)C3=CC[C@]12C
C2C12
  Activity: inactive

## CC(C)(O)CC[C@@H](O)[C@](C)(O)[C@H]1CC[C@@]2(O)C3=CC(=O)[C@@H]4C[C@@H](O)[C@@H](O)C[C@]4(C)[C@@]3(O)CC[C@]12C
[1]
  Drug metabolism: metabolite_detected
C2C12
  Activity: inactive

## CC(C)(O)CC[C@@H](O)[C@](C)(O)[C@H]1CC=C2C3=C(CC[C@@]21C)[C@@]1(C)C[C@H](O)[C@H](O)CC1=C(O)C3=O
[2]
  Stability: Stable
[3]
  Drug metabolism: metabolite_detected
[4]
  Stability: Stable
[5]
  Stability: Stable
[6]
  Activity: Active
[7]
  Drug metabolism: metabolite_detected
C2C12
  Activity: inactive
[8]
  Stability: Stable
[9]
  Drug metabolism: metabolite_detected

## CC(C)(O)CC[C@@H](O)[C@](C)(O)[C@H]1CC=C2C3=C(O)C(=O)[C@@H]4C[C@@H](O)[C@@H](O)C[C@]4(C)C3=CC[C@@]21C
[4]
  Stability: Stable
[10]
  Drug metabolism: metabolite_detected
[5]
  Stability: Stable
[6]
  Activity: inactive
[11]
  Drug metabolism: metabolite_detected
C2C12
  Activity: inactive
[8]
  Stability: Stable

## CC(C)(O)CC[C@@H](O)[C@](C)(O)[C@H]1CC[C@@]2(O)C3=C(CC[C@]12C)[C@@]1(C)C[C@H](O)[C@H](O)CC1=C(O)C3=O
[11]
  Drug metabolism: metabolite_detected
C2C12
  Activity: inactive

## CC(C)(O)CC[C@@H](O)[C@](C)(O)[C@H]1CC[C@@]2(O)C3=CC(=O)[C@@H]4C[C@@H](O)[C@@H](O)C[C@]4(C)[C@H]3CC[C@]12C [20-HYDROXYECDYSONE]
[12]
  half-life: 1.39 h
[6]
  Activity: inactive
C2C12
  Activity: inactive

## CC(C)(O)CC[C@@H](O)[C@](C)(O)[C@H]1CC[C@@]2(O)C3=CC(=O)[C@H]4C[C@@H](O)[C@@H](O)C[C@]4(C)[C@@]3(O)CC[C@]12C
[1]
  Drug metabolism: metabolite_detected
[6]
  Activity: Active
C2C12
  Activity: inactive
